Screening results as filed in PubChem BioAssay.
PKA-R1A act = activators of PKA-R1A complex; hit rate 0.083% among 340,000; activation, % at 11.4 µM; AID 504707; P00514+P68181; PKA-R1A dissociation, Cy5-IP20 fluorescence polarization; scaled: DMSO 0%, 113 µM cGMP 100%;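 active = percent activation above the mean of all tested compounds plus 3 SD, cut at about 19% in these data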;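 note: higher means more PKAc released from R1A so a rise in polarization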
CAL PDZ FP-1 = inhibitors of human CAL PDZ peptide binding | AID 602252 | inhibition, % at 24.9 µM | Q9HD26 | hit rate 0.92% among 300,000 | purified CAL PDZ, TMR-peptide fluorescence polarization, 1 h;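 active = mean inhibition of at least 30% with at least half of replicates also reaching 30%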;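 note: 0% = DMSO neutral control and 100% = excess unlabeled competitor peptide PRC23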
PKA-R2B act = PKA-R2B complex activation. P22694+P31323. PKA-R2B holoenzyme dissociation, Cy5-IP20 fluorescence polarization; R2B truncated from residue 108, S112A mutant; 0% DMSO only, 100% 113 µM cGMP. activation, % at 11.4 µM. hit rate 0.079% among 340,000. AID 504700;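 active = activation above a cutoff set at the mean over all compounds plus 3 SD, cut at about 18% in these data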;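 note: higher means more holoenzyme dissociation and a rise in polarization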
NTR1 agonist = agonists of human neurotensin receptor NTR1. NTR1-U2OS beta-arrestin-GFP spot imaging, agonist mode. activation, % at 20 µM. hit rate 0.17% among 330,000. AID 493036;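 active = activation at or above 40% of the spot to cytoplasm intensity ratio, with at least 20 cells analyzed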;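 note: 0% = DMSO without peptide and 100% = 100 nM NTR1 peptide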
Target sequence (P30989 whole entry, looked up): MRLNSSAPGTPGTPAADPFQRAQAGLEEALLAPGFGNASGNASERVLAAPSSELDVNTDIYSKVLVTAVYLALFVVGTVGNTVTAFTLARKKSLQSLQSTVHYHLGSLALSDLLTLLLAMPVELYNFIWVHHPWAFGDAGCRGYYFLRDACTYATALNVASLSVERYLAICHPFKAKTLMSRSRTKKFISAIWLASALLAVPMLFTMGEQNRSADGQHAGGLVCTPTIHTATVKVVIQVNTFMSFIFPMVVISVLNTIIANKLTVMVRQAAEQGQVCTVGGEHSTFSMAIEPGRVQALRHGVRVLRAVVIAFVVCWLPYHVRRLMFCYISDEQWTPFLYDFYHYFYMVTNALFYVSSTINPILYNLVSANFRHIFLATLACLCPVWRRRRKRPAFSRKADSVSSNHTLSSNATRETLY
dFosB act = enhances mouse delta FosB homodimer DNA binding; P13346; purified delta FosB, TAMRA-CDK5 oligo fluorescence polarization; percent of positive-control signal above neutral wells; activation, % at 25 µM; hit rate 0.99% among 340,000;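 active = mean activation above about 17%, with every replicate also reaching it, limit read from the data, passing the limit was not always enough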
CAL PDZ FP-2 = inhibitors of human CAL PDZ peptide binding | purified CAL PDZ, TMR-peptide fluorescence polarization, 1 h | inhibition, % at 20 µM | hit rate 0.02% among 330,000 | AID 504414;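 active = highest replicate inhibition of at least 40%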;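 note: plate controls were DMSO neutral control wells for no effect and unlabeled competitor peptide control wells for full effect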
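Material: tagged CAL PDZ protein CerCALP, purified; buffer or medium: sodium phosphate/NaCl buffer pH 7.4 with TCEP, IgG, Thesit; also added: fluorescent TMR peptide probe; schedule: 1 h incubation at room temperature before polarization reading; technique: fluorescence polarization from S- and P-plane intensities, G-factor corrected; control set: unlabelled peptide and DMSO controls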
* hit, by the source's call; / = no result given; + = active, no number. Most compounds without a hit are left out; they make up all but 2% or so of the library.

SMILES	PKA-R1A act	CAL PDZ FP-1	PKA-R2B act	NTR1 agonist	dFosB act	CAL PDZ FP-2
Cc1cc(SCc2cccc(Cl)c2)nc(=O)[nH]1	-3.3	54.9*	-6.6	-0.4	-3.0	-1.7
CC1=C(C(N)=O)C(c2ccccn2)n2nc(SCc3ccccc3Cl)nc2N1 (centres undefined)	-3.5	-1.6	-0.8	-0.8	3.4	-5.3
COc1ccc(S(=O)(=O)NC(C)C(=O)NCc2ccc3c(c2)OCO3)cc1OC (centres undefined)	3.1	1.3	-5.5	2.7	-5.2	-1.9
COc1ccc(C2CC(c3ccccc3OC(C)=O)=NN2C(C)=O)cc1 (centres undefined)	-9.9	91.1*	2.2	0.2	-3.5	-1.3
CSc1ccc(CNCC2CCCO2)cc1 (centres undefined)	4.2	-2.3	8.2	0.1	0.3	0.0
COc1ccc(NC(=O)CSc2nnc(N)n2CC(=O)Nc2ccc(OC)cc2)cc1	9.4	52.4*	0.2	-2.1	-0.1	-0.5
Cc1ccc(Nc2nc(N/N=C\c3ccc4c(c3)OCO4)nc(N3CCOCC3)n2)cc1	-8.6	/	-8.1	0.9	59.5*	0.0
Cc1ccc(-c2noc(CCC(=O)Nc3ccccc3C)n2)cc1	-1.6	-2.6	-0.4	2.2	2.3	-0.6
O=C(Nc1ccc(Oc2ccc(Br)cc2)cc1)C1=CC=CN2CCS(=O)(=O)N=C12	-16.9	-4.9	-11.9	7.6	-11.9	-0.2
Cc1cc(F)ccc1NC(=O)CCc1c(C)nn(-c2ccc(N3CCCCC3)nn2)c1C	-1.5	80.3*	3.3	-0.3	-6.2	-1.7
O=C(NCCCN1CCOCC1)C(=O)NCC1OCCN1S(=O)(=O)c1ccc(F)cc1 (centres undefined)	2.0	-3.9	5.5	-0.2	-2.4	-3.3
COc1ccccc1C(=O)N/N=C(\C)CC(=O)Nc1ccc(Cl)cn1	-0.5	65.2*	-7.0	-0.5	-4.8	-0.7
CC(C)c1ccc(N(CC(=O)N2CCOCC2)S(C)(=O)=O)cc1	16.5	86.0*	-2.7	-0.1	7.2	-6.6
CCn1cc([C@@H]2C[C@H]3CN(Cc4cccc(Cl)c4)C(=O)[C@]34CCCN24)c(C)n1	-2.6	-2.3	1.8	1.3	1.4	-0.7
COc1ccc(NC(=S)N(CCCN2CCC(C)CC2)Cc2cccs2)cc1Cl	0.6	6.6	-2.3	0.5	-6.7	-0.9
Cc1cc(C(=O)COC(=O)c2ccc(N)c([N+](=O)[O-])c2)c(C)n1Cc1ccc2c(c1)OCO2	-12.8	123.4*	2.4	3.9	0.4	0.0
N#Cc1ccc(COC(=O)c2cnc(Cl)c(Cl)c2)cc1	1.0	47.5*	2.4	5.3	-1.1	-0.7
O=S(=O)(c1cccc(Br)c1)N1CCN(CCc2ccccc2)CC1	2.5	-2.0	-2.0	3.5	-8.7	-0.2
C(=C1/CCCC2=C1Nc1ncnn1C2c1ccccc1)/c1ccccc1 (centres undefined)	/	/	/	72.8*	/	/
Cn1nc(CC(=O)Nc2ccc(N3CCN(C(=O)OC(C)(C)C)CC3)cc2)c2ccccc2c1=O	-6.1	1.9	6.6	0.3	21.4*	-0.7
CC(=O)N(c1ccc(C)cc1)S(=O)(=O)c1ccc(Cl)cc1	3.6	45.9*	3.8	0.3	1.8	-0.9
O=C(C1CC(=O)N(c2ccc3c(c2)OCCO3)C1)N1CCN(c2ccccc2)CC1 (centres undefined)	7.2	46.7*	-6.2	-0.5	-3.9	-0.1
CC1CCc2cc(F)ccc2N1C(=O)c1cccnc1 (centres undefined)	-9.4	0.5	-2.2	-0.1	1.0	-0.1
O=C(NCc1ccccc1Cl)c1ccc(CS(=O)Cc2ccc(Cl)cc2)o1 (centres undefined)	8.7	/	0.7	0.4	-2.9	-0.1
COc1ccc(-n2ncc3c2CC(C)(C)CC3NC(=O)c2ccc(OC)o2)cc1 (centres undefined)	-7.1	-8.8	-1.4	0.1	-6.2	-2.5
SMILES	PKA-R1A act	CAL PDZ FP-1	PKA-R2B act	NTR1 agonist	dFosB act	CAL PDZ FP-2
CCOC(=O)C1=C(C)NC(C)=C(C(=O)OC)C1c1ccco1 (centres undefined)	2.6	36.5*	-7.3	1.8	-4.7	-0.7
CN(C)S(=O)(=O)c1ccc(C(=O)NC2CCCc3ccccc32)cc1 (centres undefined)	-5.3	70.6*	-6.4	1.1	-5.3	-1.6
O=C(CSc1nnc(-c2ccc(O)cc2)o1)Nc1ccccc1	2.5	61.8*	-7.2	1.5	-13.6	-1.9
COc1cccc(-n2c(=O)c3sccc3n(CC(=O)NCC3CCCO3)c2=O)c1 (centres undefined)	10.8	38.5*	4.9	3.0	-4.0	-2.8
CC(C)N(Cc1ccccc1)C(=O)COC(=O)c1cnc(Cl)c(Cl)c1	-2.0	42.3*	-4.0	-1.7	-19.3	0.0
O=c1c2cc(N3CCOCC3)ccc2[nH]c(=S)n1CCc1ccccc1	-11.1	-1.1	-15.9	9.9	-5.9	-1.5
Cc1ccnc2nc(C(=O)NCc3ccccc3)nn12	-8.8	197.2*	3.8	-1.0	4.4	8.0
CC(C)Cc1cc(CNC(=O)C2CCC(=O)N(CCc3cccc(F)c3)C2)on1 (centres undefined)	-2.0	-2.0	-6.4	1.5	1.8	-1.9
COC(=O)CSc1nnc(SCc2ccc(OC)cc2)s1	0.7	-0.4	2.3	-0.1	4.4	-0.7
COC(=O)c1cn(NC(=O)Cc2cccc(OC)c2)c(=O)c2ccccc12	1.0	33.5*	1.0	-0.1	-12.8	-0.9
CCC(c1nnc(SC(C)C(=O)NC2CC2)n1-c1ccc(OC)cc1)N(C)C (centres undefined)	16.6	68.2*	3.8	-1.7	-0.3	0.7
Cc1nc(NC2=NCN(CCCN3CCOCC3)CN2)nc2c(C)cccc12	3.1	-0.5	-10.5	1.0	31.6*	-3.5
O=C1CN(C(=O)c2ccccc2[N+](=O)[O-])C(c2ccccc2)c2cc(Br)ccc2N1 (centres undefined)	2.2	/	6.6	2.5	-8.7	0.4
Cc1ccnc(NC(=O)CNC(=O)c2sc3ccccc3c2Cl)c1	1.4	-7.1	1.5	-0.6	3.1	-0.3
C=CCc1ccc(OCCn2nnc3ccccc32)c(OC)c1	5.2	94.9*	7.2	2.0	4.3	-2.5
Cc1ccc(C(=O)NCc2ccccn2)cc1S(=O)(=O)N1CCOCC1	-0.5	/	0.1	0.2	-3.7	-0.1
Cc1cccc(C(=O)Nc2c(C(=O)N(C)C)cnn2-c2ccccc2)c1	-11.3	-1.5	1.2	3.4	1.0	0.0
COc1ccc(S(=O)(=O)N2CCOCC2)cc1NC(=O)CNC(=O)c1cccs1	-1.3	-2.9	-15.1	-2.2	-2.3	-0.9
Cn1c(NCc2cccnc2)nc2c1c(=O)n(Cc1ccccc1F)c(=O)n2C	-6.4	+	-2.4	1.4	-6.9	5.9
